{
  "source": "ChEMBL document CHEMBL1137696",
  "about": "“Preparation and in vitro evaluation of benzylsulfanyl benzoxazole derivatives as potential antituberculosis agents” (2009)",
  "key": {"Mycobacterium kansasii [1]": {"system": "Mycobacterium kansasii", "test": "Antimycobacterial activity against Mycobacterium kansasii 6509/96 after 14 days by micromethod", "assay_type": "functional", "settings": "6509/96, 336 h", "procedure,_shortened": "(§1)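 Micromethod MIC in Šula semisynthetic medium, with compounds added as DMSO solutions at 1000, 500, 250, 125, 62, 32, 16, 8, 4 and 2 µmol/L. Cultures were incubated at 37 °C, and M. kansasii was read at 7, 14 and 21 days. MIC is the lowest concentration at which mycobacterial growth was inhibited. INH served as standard. Strain 6509/96 was a clinical isolate.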"}, "Tetranychus urticae [2]": {"system": "Tetranychus urticae", "test": "Insecticidal activity against glasshouse red spider mite egg", "assay_type": "functional"}, "[3]": {"system": "Mycobacterium tuberculosis", "test": "Antimycobacterial activity against Mycobacterium tuberculosis CNCTC My 331/88 after 14 days by micromethod", "assay_type": "functional", "settings": "CNCTC My 331/88, 336 h", "procedure,_shortened": "(§2)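 MIC by micromethod in Šula semisynthetic medium. Compounds added as DMSO solutions at 1000, 500, 250, 125, 62, 32, 16, 8, 4 and 2 µmol/L. Incubated at 37 °C and read at 14 and 21 days. MIC taken as the lowest concentration that inhibited mycobacterial growth, expressed in µmol/L. INH run as standard. Strains from CNCTC.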"}, "Tetranychus urticae [4]": {"system": "Tetranychus urticae", "test": "Insecticidal activity against glasshouse red spider mite larvae", "assay_type": "functional, organism-based"}, "Mycobacterium kansasii [5]": {"system": "Mycobacterium kansasii", "test": "Antimycobacterial activity against Mycobacterium kansasii CNCTC My 235/80 after 14 days by micromethod", "assay_type": "functional", "settings": "CNCTC My 235/80, 336 h", "procedure,_shortened": "as §1"}, "[6]": {"system": "Mycobacterium tuberculosis", "test": "Antimycobacterial activity against Mycobacterium tuberculosis CNCTC My 331/88 after 21 days by micromethod", "assay_type": "functional", "settings": "CNCTC My 331/88, 504 h", "procedure,_shortened": "as §2"}, "Mycobacterium avium [7]": {"system": "Mycobacterium avium", "test": "Antimycobacterial activity against Mycobacterium avium CNCTC My 330/88 after 21 days by micromethod", "assay_type": "functional", "settings": "CNCTC My 330/88, 504 h", "procedure,_shortened": "as §2"}, "Mycobacterium kansasii [8]": {"system": "Mycobacterium kansasii", "test": "Antimycobacterial activity against Mycobacterium kansasii CNCTC My 235/80 after 21 days by micromethod", "assay_type": "functional", "settings": "CNCTC My 235/80, 504 h", "procedure,_shortened": "as §1"}, "Mycobacterium avium [9]": {"system": "Mycobacterium avium", "test": "Antimycobacterial activity against Mycobacterium avium CNCTC My 330/88 after 14 days by micromethod", "assay_type": "functional", "settings": "CNCTC My 330/88, 336 h", "procedure,_shortened": "as §2"}, "Mycobacterium kansasii [10]": {"system": "Mycobacterium kansasii", "test": "Antimycobacterial activity against Mycobacterium kansasii 6509/96 after 7 days by micromethod", "assay_type": "functional", "settings": "6509/96, 168 h", "procedure,_shortened": "as §1"}, "Mycobacterium kansasii [11]": {"system": "Mycobacterium kansasii", "test": "Antimycobacterial activity against Mycobacterium kansasii CNCTC My 235/80 after 7 days by micromethod", "assay_type": "functional", "settings": "CNCTC My 235/80, 168 h", "procedure,_shortened": "as §1"}, "Mycobacterium kansasii [12]": {"system": "Mycobacterium kansasii", "test": "Antimycobacterial activity against Mycobacterium kansasii 6509/96 after 21 days by micromethod", "assay_type": "functional", "settings": "6509/96, 504 h", "procedure,_shortened": "as §1"}, "K562": {"system": "K562", "test": "Growth inhibition of human K562 cells", "assay_type": "functional", "procedure,_shortened": "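K-562 suspension cultures in microplates were exposed to 10 concentrations of compound. Each well was diluted 1:50 in CASYTON and counted with a CASY 1 electronic cell analyzer (150 µm aperture), using the mean of three successive 0.4 mL counts. GI50 is the point where the concentration-response curve of cell counts/mL relative to control crosses the 50% line.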"}, "L929": {"system": "L929", "test": "Growth inhibition of mouse L929 cells", "assay_type": "functional", "procedure,_shortened": "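Antiproliferative assay on adherent L-929 monolayers exposed to 10 concentrations of compound. Cells were fixed with glutaraldehyde, stained with 0.05% methylene blue for 15 min, washed, and the dye eluted with 0.33 N HCl. OD was read at 630 nm, and GI50 is the concentration giving 50% growth inhibition.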"}, "HeLa": {"system": "HeLa", "test": "Cytotoxicity against human HeLa cells", "assay_type": "functional", "procedure,_shortened": "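Adherent HeLa monolayers were incubated with 10 concentrations of compound, then glutaraldehyde-fixed and stained with 0.05% methylene blue for 15 min. After gentle washing, the stain was eluted with 0.33 N HCl and absorbance read at 630 nm. CC50 is the concentration causing 50% cytotoxic (lytic) effect.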"}},
  "note": "Activity calls are given as the source filed them. No cut-off for these calls is given here.",
  "data": [
    {"molecule": "Clc1ccc(CSc2nc3ccccc3o2)cc1", "values": [
      {"measurement": "MIC", "setting": "Mycobacterium kansasii [1]", "result": 62, "unit": "µM"},
      {"measurement": "Activity", "setting": "Tetranychus urticae [2]", "result": "Active"},
      {"measurement": "MIC", "setting": "[3]", "result": 250, "unit": "µM"},
      {"measurement": "Activity", "setting": "Tetranychus urticae [4]", "result": "Active"},
      {"measurement": "MIC", "setting": "Mycobacterium kansasii [5]", "result": 62, "unit": "µM"},
      {"measurement": "MIC", "setting": "[6]", "result": "> 500", "unit": "µM"},
      {"measurement": "MIC", "setting": "Mycobacterium avium [7]", "result": 62, "unit": "µM"},
      {"measurement": "MIC", "setting": "Mycobacterium kansasii [8]", "result": 125, "unit": "µM"},
      {"measurement": "MIC", "setting": "Mycobacterium avium [9]", "result": 62, "unit": "µM"},
      {"measurement": "MIC", "setting": "Mycobacterium kansasii [10]", "result": 32, "unit": "µM"},
      {"measurement": "MIC", "setting": "Mycobacterium kansasii [11]", "result": 32, "unit": "µM"},
      {"measurement": "MIC", "setting": "Mycobacterium kansasii [12]", "result": 125, "unit": "µM"}
    ]},
    {"molecule": "O=[N+]([O-])c1ccc(CSc2nc3ccccc3o2)c([N+](=O)[O-])c1", "values": [
      {"measurement": "MIC", "setting": "Mycobacterium kansasii [1]", "result": 8, "unit": "µM"},
      {"measurement": "GI50", "setting": "K562", "result": 10.4, "unit": "µg/mL"},
      {"measurement": "MIC", "setting": "[3]", "result": 8, "unit": "µM"},
      {"measurement": "GI50", "setting": "L929", "result": "> 50", "unit": "µg/mL"},
      {"measurement": "CC50", "setting": "HeLa", "result": 45.1, "unit": "µg/mL"},
      {"measurement": "MIC", "setting": "Mycobacterium kansasii [5]", "result": 4, "unit": "µM"},
      {"measurement": "MIC", "setting": "[6]", "result": 8, "unit": "µM"},
      {"measurement": "MIC", "setting": "Mycobacterium avium [7]", "result": "> 32", "unit": "µM"},
      {"measurement": "MIC", "setting": "Mycobacterium kansasii [8]", "result": 4, "unit": "µM"},
      {"measurement": "MIC", "setting": "Mycobacterium avium [9]", "result": "> 16", "unit": "µM"},
      {"measurement": "MIC", "setting": "Mycobacterium kansasii [10]", "result": 4, "unit": "µM"},
      {"measurement": "MIC", "setting": "Mycobacterium kansasii [11]", "result": 4, "unit": "µM"},
      {"measurement": "MIC", "setting": "Mycobacterium kansasii [12]", "result": 8, "unit": "µM"}
    ]},
    {"molecule": "NC(=S)c1cccc(CSc2nc3ccccc3o2)c1", "values": [
      {"measurement": "MIC", "setting": "Mycobacterium kansasii [1]", "result": 32, "unit": "µM"},
      {"measurement": "GI50", "setting": "K562", "result": 5.5, "unit": "µg/mL"},
      {"measurement": "MIC", "setting": "[3]", "result": 8, "unit": "µM"},
      {"measurement": "GI50", "setting": "L929", "result": 17.3, "unit": "µg/mL"},
      {"measurement": "CC50", "setting": "HeLa", "result": 21.6, "unit": "µg/mL"},
      {"measurement": "MIC", "setting": "Mycobacterium kansasii [5]", "result": 32, "unit": "µM"},
      {"measurement": "MIC", "setting": "[6]", "result": 16, "unit": "µM"},
      {"measurement": "MIC", "setting": "Mycobacterium avium [7]", "result": 62, "unit": "µM"},
      {"measurement": "MIC", "setting": "Mycobacterium kansasii [8]", "result": 32, "unit": "µM"},
      {"measurement": "MIC", "setting": "Mycobacterium avium [9]", "result": 62, "unit": "µM"},
      {"measurement": "MIC", "setting": "Mycobacterium kansasii [10]", "result": 8, "unit": "µM"},
      {"measurement": "MIC", "setting": "Mycobacterium kansasii [11]", "result": 8, "unit": "µM"},
      {"measurement": "MIC", "setting": "Mycobacterium kansasii [12]", "result": 32, "unit": "µM"}
    ]},
    {"molecule": "NC(=S)c1ccc(CSc2nc3ccccc3o2)cc1", "values": [
      {"measurement": "MIC", "setting": "Mycobacterium kansasii [1]", "result": 16, "unit": "µM"},
      {"measurement": "GI50", "setting": "K562", "result": 9.4, "unit": "µg/mL"},
      {"measurement": "MIC", "setting": "[3]", "result": 8, "unit": "µM"},
      {"measurement": "GI50", "setting": "L929", "result": 23.8, "unit": "µg/mL"},
      {"measurement": "CC50", "setting": "HeLa", "result": 23.6, "unit": "µg/mL"},
      {"measurement": "MIC", "setting": "Mycobacterium kansasii [5]", "result": 16, "unit": "µM"},
      {"measurement": "MIC", "setting": "[6]", "result": 16, "unit": "µM"},
      {"measurement": "MIC", "setting": "Mycobacterium avium [7]", "result": 32, "unit": "µM"},
      {"measurement": "MIC", "setting": "Mycobacterium kansasii [8]", "result": 16, "unit": "µM"},
      {"measurement": "MIC", "setting": "Mycobacterium avium [9]", "result": 32, "unit": "µM"},
      {"measurement": "MIC", "setting": "Mycobacterium kansasii [10]", "result": 8, "unit": "µM"},
      {"measurement": "MIC", "setting": "Mycobacterium kansasii [11]", "result": 8, "unit": "µM"},
      {"measurement": "MIC", "setting": "Mycobacterium kansasii [12]", "result": 16, "unit": "µM"}
    ]}
  ]
}
